Measurements taken from paper PMC9918595 (Molecular imaging and biology, 2022).
pIC50: −log10 of the molar value. “And” between values parts separate entries of the source, which are not always exact repeats. Equal entries are not always repeated. “Also recorded” adds a separate entry of the source. Where two headings read alike, the source gives them in different places.

How the values were obtained:
human TRPC5 [1] = conditions: calcium flux assay; cited from earlier work
[2] = in vivo studies; cited from earlier work
human TRPC5 [3] = conditions: whole-cell manual patched clamp assay; cited from earlier work
[4] = tested on: wide range of molecular targets including ion channels (TRPV, TRPM), receptors (dopamine D1 and D2, NMDA, TNF-α) and enzymes (acetylcholinesterase, tyrosine …); conditions: patch clamp assay; cited from earlier work
TRPC5 [5] = target: T1, TRPC5 (Rattus norvegicus, UniProt Q8VD38); assay: In vitro autoradiography study of the rat brain; type: binding, Sprague Dawley rats
T1 sequence (Q8VD38 1-974): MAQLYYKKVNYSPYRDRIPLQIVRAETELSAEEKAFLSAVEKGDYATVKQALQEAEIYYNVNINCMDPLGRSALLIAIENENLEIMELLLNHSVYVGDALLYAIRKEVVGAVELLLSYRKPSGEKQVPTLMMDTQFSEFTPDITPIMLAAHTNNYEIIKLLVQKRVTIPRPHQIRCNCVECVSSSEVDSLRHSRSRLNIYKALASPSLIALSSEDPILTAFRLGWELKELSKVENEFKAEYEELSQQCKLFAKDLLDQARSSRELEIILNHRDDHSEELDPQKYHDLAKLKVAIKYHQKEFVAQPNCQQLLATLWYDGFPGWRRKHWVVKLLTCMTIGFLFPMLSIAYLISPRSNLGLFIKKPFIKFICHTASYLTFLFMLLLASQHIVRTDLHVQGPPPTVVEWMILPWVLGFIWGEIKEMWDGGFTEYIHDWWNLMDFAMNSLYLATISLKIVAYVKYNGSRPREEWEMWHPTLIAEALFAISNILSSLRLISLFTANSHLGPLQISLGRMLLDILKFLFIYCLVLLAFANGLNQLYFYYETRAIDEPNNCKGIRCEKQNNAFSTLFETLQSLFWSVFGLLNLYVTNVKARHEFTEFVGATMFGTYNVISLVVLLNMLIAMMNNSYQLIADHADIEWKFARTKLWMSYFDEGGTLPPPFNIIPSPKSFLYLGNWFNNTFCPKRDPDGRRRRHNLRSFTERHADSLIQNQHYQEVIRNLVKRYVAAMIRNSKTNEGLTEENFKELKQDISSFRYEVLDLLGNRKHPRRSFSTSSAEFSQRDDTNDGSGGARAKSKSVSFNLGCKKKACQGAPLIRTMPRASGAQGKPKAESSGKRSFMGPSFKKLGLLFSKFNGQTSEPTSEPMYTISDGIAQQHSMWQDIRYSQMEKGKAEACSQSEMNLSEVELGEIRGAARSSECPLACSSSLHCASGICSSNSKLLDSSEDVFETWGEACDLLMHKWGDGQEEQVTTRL

[6] = Ex vivo biodistribution study; type: in vivo, Sprague Dawley rats; conditions: for Tracer uptake, Blood / Tracer uptake, Brain / Tracer uptake, Fat / Tracer uptake, Heart / Tracer uptake, Kidney / Tracer uptake, Lung / Tracer uptake, Muscle / Tracer uptake, Pancreas / Tracer uptake, Small intestine / Tracer uptake, Spleen / Tracer uptake, Thymus / Tracer uptake, Liver: iv, n = 4
TRPC5 [7] = assay: MicroPET brain study of the nonhuman primate; type: in vivo, cynomolgus macaques
Method in brief: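 Adult male cynomolgus macaques (9–10 kg), two tracer scans in each of two animals; fasted 12 h, ketamine (10–20 mg kg−1) plus glycopyrrolate ([…]) i.m., intubated, 0.8–2.0% isoflurane/oxygen. Venous catheter; 10 min positioning and 45 min attenuation transmission scans. IV bolus ~0.35 GBq (injected mass ~4.2 μg); 0–120 min dynamic scan (3×1, 4×2, 3×3, 20×5 min frames).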

[8] = LogD7.4 measurement, shake flask method; type: physicochemical; conditions: n-octanol / PBS pH 7.4, n = 3
TRPC5 [9] = target: T2, TRPC5 (Mus musculus, UniProt Q9QX29); type: in vivo, 129S1/SvImJ mice; conditions: 129S1/SvImJ wild-type mice
T2 sequence (Q9QX29 1-975): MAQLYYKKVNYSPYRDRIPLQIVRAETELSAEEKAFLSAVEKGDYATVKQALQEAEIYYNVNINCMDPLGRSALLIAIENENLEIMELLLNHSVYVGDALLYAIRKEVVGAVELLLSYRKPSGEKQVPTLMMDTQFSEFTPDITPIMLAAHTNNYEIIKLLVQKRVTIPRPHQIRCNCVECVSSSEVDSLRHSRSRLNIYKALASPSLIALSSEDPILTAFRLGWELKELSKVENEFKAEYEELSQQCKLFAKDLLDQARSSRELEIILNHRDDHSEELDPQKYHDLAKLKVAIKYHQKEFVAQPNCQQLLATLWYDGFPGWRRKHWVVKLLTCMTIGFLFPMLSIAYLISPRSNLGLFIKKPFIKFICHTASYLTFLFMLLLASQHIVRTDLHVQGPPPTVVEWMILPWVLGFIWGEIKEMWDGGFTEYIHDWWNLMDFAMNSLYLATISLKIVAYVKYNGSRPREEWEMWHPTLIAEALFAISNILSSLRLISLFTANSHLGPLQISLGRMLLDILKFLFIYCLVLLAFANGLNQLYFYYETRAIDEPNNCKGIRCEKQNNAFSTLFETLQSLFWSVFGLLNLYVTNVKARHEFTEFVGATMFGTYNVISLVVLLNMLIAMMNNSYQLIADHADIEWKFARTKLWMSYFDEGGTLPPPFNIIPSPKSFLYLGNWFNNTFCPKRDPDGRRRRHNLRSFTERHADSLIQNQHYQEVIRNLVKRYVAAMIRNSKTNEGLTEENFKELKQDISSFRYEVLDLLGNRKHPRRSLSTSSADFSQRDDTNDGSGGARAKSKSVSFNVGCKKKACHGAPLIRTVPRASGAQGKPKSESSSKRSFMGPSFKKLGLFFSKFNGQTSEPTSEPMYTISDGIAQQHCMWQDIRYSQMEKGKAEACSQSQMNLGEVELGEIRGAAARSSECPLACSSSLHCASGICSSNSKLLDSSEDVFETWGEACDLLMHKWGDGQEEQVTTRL

TRPC5 [10] = type: in vivo, 129S1/SvImJ mice; conditions: 129S1/SvImJ TRPC5 knockout mice
[11] = Solubility of the radiotracer in dose formulation; type: physicochemical

Q: Which results are given for Cn1c(=O)n(CCCO)c(=O)c2c1nc(Oc1cccc(Cl)c1)n2Cc1ccc(Cl)cc1 [HC070]?
A: pIC50 (human TRPC5 [1]): 8.03; anxiolytic and antidepressant function [2]: carries anxiolytic and antidepressant function; oral bioavailability [2]: orally bioavailable; pIC50 (human TRPC5 [3]): 9.28; selectivity over a wide range of molecular targets [4]: at least 400 fold

Q: For Cn1c(=O)n(CCCO)c(=O)c2c1nc(Oc1cccc(OC(F)(F)F)c1)n2Cc1ccc(Cl)cc1 [HC608], which “blocking of [^11C]HC070 binding in rat brain sections” value (TRPC5 [5]; cold blocker at 1 μM) is on record?
A: Its value is “significantly reduced binding; also recorded: able to reduce the radioactivity signal in the tissue slides very well; also recorded: significantly blocked”.

Q: Which “brain uptake ratio from 5 min to 60 min” value ([6]; SD rats, 5 min/60 min) does the source give for [11CH3]n1c(=O)n(CCCO)c(=O)c2c1nc(Oc1cccc(Cl)c1)n2Cc1ccc(Cl)cc1 [[^11C]HC070] here?
A: Its value is 4.5.

Q: And the “Tracer uptake, Blood” value ([6]; SD rats, 5 min post injection)?
A: The value was 0.13±0.02 %I.D./gram.

Q: And the “Tracer uptake, Brain” value ([6]; SD rats, 5 min post injection)?
A: Its value is 0.47±0.10 %I.D./gram.

Q: And the “Tracer uptake, Fat” value ([6]; SD rats, 5 min post injection)?
A: Its value is 0.07±0.02 %I.D./gram.

Q: And the “Tracer uptake, Heart” value ([6]; SD rats, 5 min post injection)?
A: The value was 0.94±0.12 %I.D./gram.

Q: And the “Tracer uptake, Kidney” value ([6]; SD rats, 5 min post injection)?
A: Its value is 1.28±0.28 %I.D./gram.

Q: And the “Tracer uptake, Lung” value ([6]; SD rats, 5 min post injection)?
A: The value was 0.72±0.07 %I.D./gram.

Q: And the “Tracer uptake, Muscle” value ([6]; SD rats, 5 min post injection)?
A: Its value is 0.12±0.01 %I.D./gram.

Q: And the “Tracer uptake, Pancreas” value ([6]; SD rats, 5 min post injection)?
A: The value was 1.33±0.30 %I.D./gram.

Q: And the “Tracer uptake, Small intestine” value ([6]; SD rats, 5 min post injection)?
A: The value was 1.16±0.11 %I.D./gram.

Q: And the “Tracer uptake, Spleen” value ([6]; SD rats, 5 min post injection)?
A: The value was 0.73±0.17 %I.D./gram.

Q: And the “Tracer uptake, Thymus” value ([6]; SD rats, 5 min post injection)?
A: Its value is 0.47±0.08 %I.D./gram.

Q: And the “Tracer uptake, Blood” value ([6]; SD rats, 30 min post injection)?
A: Its value is 0.12±0.02 %I.D./gram.

Q: What about the “Tracer uptake, Brain” value ([6]; SD rats, 30 min post injection) of the same compound?
A: The value was 0.18±0.01 %I.D./gram.

Q: What about the “Tracer uptake, Fat” value ([6]; SD rats, 30 min post injection) of the same compound?
A: The value was 0.31±0.09 %I.D./gram.

Q: What about the “Tracer uptake, Heart” value ([6]; SD rats, 30 min post injection) of the same compound?
A: The value was 0.33±0.03 %I.D./gram.

Q: And the “Tracer uptake, Kidney” value ([6]; SD rats, 30 min post injection)?
A: The value was 0.46±0.03 %I.D./gram.

Q: And the “Tracer uptake, Liver” value ([6]; SD rats, 30 min post injection)?
A: Its value is 1.70±0.18 %I.D./gram.

Q: What about the “Tracer uptake, Lung” value ([6]; SD rats, 30 min post injection) of the same compound?
A: The value was 0.41±0.07 %I.D./gram.

Q: And the “Tracer uptake, Muscle” value ([6]; SD rats, 30 min post injection)?
A: The value was 0.17±0.02 %I.D./gram.

Q: What about the “Tracer uptake, Pancreas” value ([6]; SD rats, 30 min post injection) of the same compound?
A: Its value is 0.47±0.01 %I.D./gram.

Q: And the “Tracer uptake, Small intestine” value ([6]; SD rats, 30 min post injection)?
A: The value was 3.01±0.23 %I.D./gram.

Q: And the “Tracer uptake, Spleen” value ([6]; SD rats, 30 min post injection)?
A: The value was 0.20±0.02 %I.D./gram.

Q: What about the “Tracer uptake, Thymus” value ([6]; SD rats, 30 min post injection) of the same compound?
A: Its value is 0.24±0.02 %I.D./gram.

Q: And the “Tracer uptake, Blood” value ([6]; SD rats, 60 min post injection)?
A: Its value is 0.12±0.01 %I.D./gram.

Q: And the “Tracer uptake, Brain” value ([6]; SD rats, 60 min post injection)?
A: Its value is 0.09±0.02 %I.D./gram.

Q: And the “Tracer uptake, Fat” value ([6]; SD rats, 60 min post injection)?
A: The value was 0.35±0.12 %I.D./gram.

Q: And the “Tracer uptake, Heart” value ([6]; SD rats, 60 min post injection)?
A: The value was 0.20±0.03 %I.D./gram.

Q: And the “Tracer uptake, Kidney” value ([6]; SD rats, 60 min post injection)?
A: The value was 0.33±0.05 %I.D./gram.

Q: And the “Tracer uptake, Liver” value ([6]; SD rats, 60 min post injection)?
A: The value was 1.88±0.13 %I.D./gram.

Q: What about the “Tracer uptake, Lung” value ([6]; SD rats, 60 min post injection) of the same compound?
A: The value was 0.23±0.07 %I.D./gram.

Q: And the “Tracer uptake, Muscle” value ([6]; SD rats, 60 min post injection)?
A: Its value is 0.13±0.02 %I.D./gram.

Q: And the “Tracer uptake, Pancreas” value ([6]; SD rats, 60 min post injection)?
A: The value was 0.33±0.06 %I.D./gram.

Q: And the “Tracer uptake, Small intestine” value ([6]; SD rats, 60 min post injection)?
A: Its value is 3.01±1.71 %I.D./gram.

Q: And the “Tracer uptake, Spleen” value ([6]; SD rats, 60 min post injection)?
A: The value was 0.13±0.01 %I.D./gram.

Q: And the “Tracer uptake, Thymus” value ([6]; SD rats, 60 min post injection)?
A: The value was 0.13±0.03 %I.D./gram.

Q: What about the clearance from plasma ([6]; rats, ex vivo distribution) of the same compound?
A: Its clearance from plasma is “cleared from plasma primarily through hepatobiliary metabolism”.

Q: What about the “regional brain uptake, prefrontal cortex (SUV)” value (TRPC5 [7]; macaque, highest regional radioactivity) of the same compound?
A: Its value is 2.88.

Q: And the “fold higher brain uptake compared with [^11C]HC608” value (TRPC5 [7]; macaque, initial time (5 min), average)?
A: The value was 2.4 fold.

Q: What about the “time of maximum brain uptake post-injection” value (TRPC5 [7]; male cynomolgus macaque) of the same compound?
A: Its value is 3 to 5 min.

Q: And the “maximum total brain uptake (SUV)” value (TRPC5 [7]; male cynomolgus macaque, iv, 0-120 min dynamic PET)?
A: Its value is ~ 2.2 and 2.2.

Q: What about the “regional accumulation in rat brain sections” value (TRPC5 [5]; 1.11 MBq/slide, room temperature, 30 min) of the same compound?
A: Its value is “highest accumulation in the TRPC5-enriched colliculus, striatum, cortex, and thalamus regions”.

Q: And the “binding specificity in rat brain sections” value (TRPC5 [5]; autoradiography with HC608 block)?
A: Its value is “specifically binds TRPC5 sites in rat brain sections”.

Q: What about the logD7.4 [8] of the same compound?
A: Its logD7.4 is 1.08 ± 0.04.

Q: What about the “time of peak brain uptake” value (TRPC5 [9]) of the same compound?
A: Its value is ~ 1.0 min.

Q: What about the “peak brain uptake (SUV)” value (TRPC5 [9]; iv, 0-60 min dynamic PET, n = 3) of the same compound?
A: The value was 1.13 and ~ 1.13 and 1.13 ± 0.08.

Q: And the “time of peak brain uptake” value (TRPC5 [10])?
A: Its value is ≤ 2 min.

Q: And the solubility ([11]; dose formulation, ethanol/saline)?
A: Its solubility is “good solubility; also recorded: improved solubility in ethanol/saline medium”.

Q: What about the “residue retaining inside surface of a glass vial or a syringe” value ([11]; dose solution without Kolliphor HS15) of the same compound?
A: The value was “little percentage of retaining was detected”.
